Measured values reported in PubChem BioAssay AID1019 (Sanford-Burnham Center for Chemical Genomics, 2008).
The whole screen tested about 190,000 compounds, of which fewer than 10 were called active.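 How the source made its calls: active means over 50% inhibition of intestinal alkaline phosphatase at 20 µM in the single-dose screen; inactive means the rest.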 A selection follows.

These compounds were tested on alkaline phosphatase, intestinal [Bos taurus] (assay: IAP enzyme activity blockers – biochemical, bovine IAP, CDP-star luminescence, selectivity assay for TNAP inhibitor project, primary screen (AID 1019)). Details: purified bovine IAP, 30 min, at 20 µM, active compounds read high.
In short: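 Assay system – bovine IAP enzyme · Quantity – bovine IAP at 1/65,000,000 final dilution · Detection – CDP-star luminescence signal · Times – 30 min reaction at room temperature · Also added – CDP-star substrate at 30 µM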

inhibition, inactive:
Cn1cccc1C(C#N)c1ccccc1C#N (stereo not given) -10.8%
Cc1ccc(NC(=S)N(Cc2ccco2)C(C)c2cccs2)cc1 (stereo not given) 34.5%
NC1=C([N+](=O)[O-])C(c2ccccc2)C2=C(CCCC2=O)O1 (stereo not given) 3.7%
COc1ccccc1Oc1ccc(N/C=C2/CCCC2=O)cc1 20.1%
CC(=O)Nc1nc(N(C)C)nc(N(C)C)n1 4.4%
CC(=O)c1ccc(N=C2SCCCN2C(=O)C2CCCCC2)cc1 24.2%
COc1ccccc1N1CCN(CC(=O)NCCc2ccc(S(N)(=O)=O)cc2)CC1 -0.9%
Oc1ccc(/C=N/Nc2ccc(C(F)(F)F)cn2)cc1O -26.9%
COc1ccc(OC)c(C2C3=C(N=c4s/c(=C\c5cccc(O)c5)c(=O)n42)c2ccccc2CC3)c1 (stereo not given) 0.5%
COc1ccc(NC(=O)C(C)SCc2ccccc2)cc1 (stereo not given) -24.1%
CN(c1ccccc1)S(=O)(=O)c1ccc(Cl)c(C(=O)OCC(=O)N2CCOCC2)c1 0.4%
CC(NCc1nc2ccccc2n1C)C12CC3CC(CC(C3)C1)C2 (stereo not given) 1%
CCN(CC)S(=O)(=O)c1cc([N+](=O)[O-])ccc1N=Nc1c(O)n(C)c2ccccc12 -5.1%
Cc1cccc(CN2CCN(Cc3cnn(-c4ccccc4F)c3)CC2CCO)n1 (stereo not given) -15.4%
O=[N+]([O-])c1ccccc1N/N=C1\CCc2ccccc21 14.9%
CCc1ccc(C(=O)OCC(=O)Nc2cccc(S(=O)(=O)NC3=NCCCCC3)c2)cc1 7.2%
O=C(COC(=O)c1cc(-c2cccs2)nn1-c1ccccc1)Nc1cc([N+](=O)[O-])ccc1Cl -4.8%
Cc1ccc(C2=NN(C(=O)COc3ncnc4ccccc34)C(c3ccco3)C2)cc1 (stereo not given) -8.2%
COC(=O)c1cc(NC(=O)c2cccnc2)ccc1N1CCOCC1 0.2%
COc1ccc(S(=O)(=O)NC(C)C)cc1C(=O)NC1CCCCC1 7.7%
COc1ccccc1NC(=O)C[n+]1ccccc1 5.8%
Cc1cc(/C=C2/SC(=O)N(CC(=O)N3CCCC3)C2=O)ccc1N1CCOCC1 2.3%
COc1ccc(CCNC(=O)Cn2c(=O)n(CC3CCCO3)c(=O)c3ccccc32)cc1OC (stereo not given) -3.9%
N#C/C(=C\C1=C(N2CCOCC2)C(=C\c2ccccc2)/CC1)C(=O)Nc1ccccc1F 5.9%
CC1CN/C(=C\C(=O)c2ccc(Br)cc2)C(=O)N1 (stereo not given) 12.9%
